Assay results reported in ChEMBL document CHEMBL5214998, “Development of Macrocyclic PRMT5-Adaptor Protein Interaction Inhibitors” (J Med Chem, 2022).
One block for each compound: values may come before it. The source made the active and inactive calls. The rule behind the calls is not given here. Numbered stars: 1 amine (or outer) side, 2 acyl side, 3 side chain; on linkers, the order of the positions; unused ones are H or OH. Bridge positions count the residues as written; N and C are the ends. Square brackets hold non-standard residues; d marks the D form. Peptide text beside a SMILES is read from it. * marks the point of attachment. FITC = O=C1OC2(c3ccc(O)cc3Oc3cc(O)ccc32)c2ccc(NC(=S)*)cc21; Hag = O=C([C@H](CCC=[*:3])N[*:1])[*:2]; dAllylGly = C=CC[C@@H](N)C(=O)O

Key:
PRMT5/MEP50 complex [1] = molecular target: T1, PRMT5/MEP50 complex (Homo sapiens, UniProt O14744); assay: Binding affinity to PRMT5/MEP50 (unknown origin) assessed as inhibition constant by FITC- Competitive binding assay; type: protein-complex assay
In short: (§1)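 Competitive FP: 1 nM FITC-labeled tracer peptide with PRMT5-MEP50 (194 nM with tracer 50; 600 nM with tracer 21); unlabeled peptide titrated as two-fold dilutions in 50 mM HEPES, 250 mM NaCl, 1 mM TCEP, 0.01% Tween 20, pH 8.0; room temperature up to 1 h 45 min; read 485/535 nm; triplicate.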

[2] = Stability in human U2OS cells assessed as half life incubated upto 24 hrs by HPLC analysis; type: ADME, cell-based; conditions: U2OS cell lysate
PRMT5/MEP50 complex [3] = molecular target: T1, PRMT5/MEP50 complex; assay: Inhibition of PRMT5/MEP50 (unknown origin) incubated for 1 to 2 hrs in presence of tracer 21 by competitive fluorescence polarization assay; type: protein-complex assay; in short: as §1
PRMT5/MEP50 complex [4] = molecular target: T1, PRMT5/MEP50 complex; assay: Inhibition of PRMT5/MEP50 (unknown origin) incubated for 1 to 2 hrs in presence of tracer 50 by competitive fluorescence polarization assay; type: protein-complex assay; in short: as §1
PRMT5/MEP50 complex [5] = molecular target: PRMT5/MEP50 complex (Homo sapiens, UniProt O14744+Q9BQA1); assay: Binding affinity to PRMT5/MEP50 (unknown origin) assessed as dissociation constant by FITC- Competitive binding assay; type: protein-complex assay
Flp-In-T-REx-293 [6] = assay: Inhibition of PRMT5/RioK1 protein-protein interaction in human Flp-In-T-REx-293 cells over-expressed with GFP-RioK1 at 50 uM incubated for 2 hrs by immunoprecipitation assay; type: cell-based
In short: (§2)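 S100 extracts from induced Flp-In T-REx 293 cells expressing GFP-tagged proteins were treated with peptide at 50 µM (or DMSO) for 1 h at room temperature. GFP-Trap beads were then added for 2 h at 4 °C and washed. Co-purified PRMT5, MEP50, RioK1 and pICln were detected by immunoblot with fluorescent secondary antibodies.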

Flp-In-T-REx-293 [7] = assay: Inhibition of PRMT5/RioK1 protein-protein interaction in human Flp-In-T-REx-293 cells over-expressed with GFP-PRMT5 at 50 uM incubated for 2 hrs by immunoprecipitation assay; type: cell-based; in short: as §2
[8] = Inhibition of full length human ICLN/PRMT5 (unknown origin) protein-protein interaction by fluorescence polarization assay

T1 sequence (O14744 whole entry): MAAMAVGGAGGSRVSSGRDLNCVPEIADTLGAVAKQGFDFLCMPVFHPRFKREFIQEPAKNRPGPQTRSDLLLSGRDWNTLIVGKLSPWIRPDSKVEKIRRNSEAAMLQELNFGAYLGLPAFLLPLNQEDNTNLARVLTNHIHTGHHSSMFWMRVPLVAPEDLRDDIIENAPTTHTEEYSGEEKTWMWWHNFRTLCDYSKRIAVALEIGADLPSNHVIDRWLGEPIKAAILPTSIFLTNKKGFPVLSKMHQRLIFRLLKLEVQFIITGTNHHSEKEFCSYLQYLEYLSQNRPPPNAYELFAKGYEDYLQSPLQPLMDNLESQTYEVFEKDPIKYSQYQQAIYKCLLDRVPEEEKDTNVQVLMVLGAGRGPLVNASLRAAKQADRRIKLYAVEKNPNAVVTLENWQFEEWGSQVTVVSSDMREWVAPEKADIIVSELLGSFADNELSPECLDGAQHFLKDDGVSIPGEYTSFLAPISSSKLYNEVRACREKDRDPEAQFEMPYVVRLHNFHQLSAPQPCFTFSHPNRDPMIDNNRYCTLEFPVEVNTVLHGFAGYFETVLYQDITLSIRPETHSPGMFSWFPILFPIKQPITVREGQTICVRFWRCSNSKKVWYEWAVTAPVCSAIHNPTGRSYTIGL
T1 sequence (Q9BQA1 whole entry, further chain): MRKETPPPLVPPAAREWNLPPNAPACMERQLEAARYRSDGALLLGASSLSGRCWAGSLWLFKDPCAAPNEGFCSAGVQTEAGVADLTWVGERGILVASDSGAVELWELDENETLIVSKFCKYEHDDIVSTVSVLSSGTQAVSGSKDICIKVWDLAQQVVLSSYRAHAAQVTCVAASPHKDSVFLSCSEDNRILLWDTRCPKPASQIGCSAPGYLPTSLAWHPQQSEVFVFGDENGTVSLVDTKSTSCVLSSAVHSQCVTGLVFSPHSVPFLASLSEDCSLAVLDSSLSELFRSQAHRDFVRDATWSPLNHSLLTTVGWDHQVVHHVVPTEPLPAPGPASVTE
Chain of PRMT5/MEP50 complex (Homo sapiens, UniProt O14744+Q9BQA1) (O14744 whole entry): as the sequence (O14744 whole entry) above
Chain of PRMT5/MEP50 complex (Homo sapiens, UniProt O14744+Q9BQA1) (Q9BQA1 whole entry): as the sequence (Q9BQA1 whole entry, further chain) above

Compound: Ac-SRVVPGQFDDAD-NH2
Ki (PRMT5/MEP50 complex [1]): 1800 nM

Compound: Ac-VPGQFDDAD-NH2
Ki (PRMT5/MEP50 complex [1]): 862 nM
half-life [2]: 4.4 h
IC50 (PRMT5/MEP50 complex [3]): 2490 nM
IC50 (PRMT5/MEP50 complex [4]): 5300 nM

Compound: CC(C)[C@H](NC(=O)[C@H](CCCNC(=N)N)NC(=O)[C@H](CO)NC(=O)COCCOCCNC(=S)Nc1ccc2c(c1)C(=O)OC21c2ccc(O)cc2Oc2cc(O)ccc21)C(=O)N[C@H](C(=O)N1CCC[C@H]1C(=O)N[C@H]1CNC(=O)C[C@H](C(=O)N[C@@H](CC(=O)O)C(=O)N[C@@H](C)C(=O)N[C@@H](CC(=O)O)C(N)=O)NC(=O)[C@H](Cc2ccccc2)NC(=O)[C@H](CCC(N)=O)NC1=O)C(C)C
Kd (PRMT5/MEP50 complex [5]): > 2000 nM

Compound: CC(C)[C@H](NC(=O)[C@H](CCCNC(=N)N)NC(=O)[C@H](CO)NC(=O)COCCOCCNC(=S)Nc1ccc2c(c1)C(=O)OC21c2ccc(O)cc2Oc2cc(O)ccc21)C(=O)N[C@H](C(=O)N1CCC[C@H]1C(=O)N[C@H]1C/C=C/C[C@H](C(=O)N[C@@H](CC(=O)O)C(=O)N[C@@H](C)C(=O)N[C@@H](CC(=O)O)C(N)=O)NC(=O)[C@H](Cc2ccccc2)NC(=O)[C@H](CCC(N)=O)NC1=O)C(C)C (stereo in doubt; form 2)
Kd (PRMT5/MEP50 complex [5]): > 2000 nM

Compound: CC(C)[C@H](NC(=O)[C@H](CCCNC(=N)N)NC(=O)[C@H](CO)NC(=O)COCCOCCNC(=S)Nc1ccc2c(c1)C(=O)OC21c2ccc(O)cc2Oc2cc(O)ccc21)C(=O)N[C@H](C(=O)N1CCC[C@H]1C(=O)N[C@H]1CNC(=O)CC[C@H](C(=O)N[C@@H](CC(=O)O)C(=O)N[C@@H](C)C(=O)N[C@@H](CC(=O)O)C(N)=O)NC(=O)[C@H](Cc2ccccc2)NC(=O)[C@H](CCC(N)=O)NC1=O)C(C)C
Kd (PRMT5/MEP50 complex [5]): > 2000 nM

Further lines, with some results ahead:

Kd (PRMT5/MEP50 complex [5]): > 2000 nM
Compound: CC(=O)N[C@H](C(=O)N1CCC[C@H]1C(=O)N[C@H]1CC/C=C/C[C@H](C(=O)N[C@@H](CC(=O)O)C(=O)N[C@@H](C)C(=O)N[C@@H](CC(=O)O)C(=O)N[C@@H](CCCCNC(=S)Nc2ccc3c(c2)C(=O)OC32c3ccc(O)cc3Oc3cc(O)ccc32)C(N)=O)NC(=O)[C@H](Cc2ccccc2)NC(=O)[C@H](CCC(N)=O)NC1=O)C(C)C (Ac-VP[Hag]QF[dAllylGly]DADK(FITC)-NH2; staple (E) 3-6)

IC50 [8]: 654 nM
Compound: CC(=O)N[C@H](C(=O)N1CCC[C@H]1C(=O)N[C@H]1CCCCC[C@@H](C(=O)N[C@@H](CC(=O)O)C(=O)N[C@@H](C)C(=O)N[C@@H](CC(C(=O)O)C(=O)O)C(N)=O)NC(=O)[C@H](Cc2ccc([N+](=O)[O-])cc2)NC(=O)[C@H](CCC(N)=O)NC1=O)C(C)C
inhibition (Flp-In-T-REx-293 [6]): Active
inhibition (Flp-In-T-REx-293 [7]): Active
